From ChEMBL document CHEMBL1157169, “A class of novel nitronyl nitroxide labeling basic and acidic amino acids: synthesis, application for preparing ESR optionally labeling peptides, and bioactivity investigations” (Bioorg Med Chem, 2008) come the findings set out here.

Molecules are shown by their SMILES. Where a SMILES comes first, the peptide text is derived from it.

A short description of data set [1]: Aqueous stability assessed as decomposition time at pH 11.5. It is filed as physicochemical. The settings on record: buffer. An outline of the steps:
(§1)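 Each sample dissolved in aqueous solution at pH 2.0, 7.4 or 11.5 (final 10^-2 mM) and held at room temperature for up to 200 h. Decomposition followed by TLC (CHCl3/CH3OH, 20:1). Value is the time at which decomposition appeared.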

Data set [2] is described as follows: Aqueous stability assessed as decomposition time at pH 7.4. It is filed as physicochemical. The settings on record: buffer. In short, it runs like this: as §1
Data set [3] relates to Aorta. In words: Nitric oxide radical scavenging activity in rat aortic strip assessed as inhibition of acetylcholine-induced vasorelaxation at 1 uM. It is filed as functional, tissue-based.
The test system of data set [4] is Aorta. In words: Nitric oxide radical scavenging activity in rat aortic strip assessed as inhibition of acetylcholine-induced vasorelaxation at 10 uM. It is filed as functional, tissue-based.
A short description of data set [5]: Aqueous stability assessed as decomposition time at pH 2.0. It is filed as physicochemical. The note with it: buffer. An outline of the steps:
as §1

Data set [6] concerns Aorta. In words: Nitric oxide radical scavenging activity in rat aortic strip assessed as inhibition of acetylcholine-induced vasorelaxation at 100 uM. It is filed as functional, tissue-based.
The subject of data set [7] is PC-12. In words: Radical scavenging activity in rat PC12 cells assessed as inhibition of nitric oxide radical-induced cell damage by MTT assay. Type of data set: functional, cell-based. An outline of the steps: (§2)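 PC12 cells grown in DMEM with 10% heat-inactivated horse serum, 5% FBS and 1.0 mM pyruvate at 37 °C, 5% CO2. Seeded at 20,000 cells/well on poly-L-lysine and attached 24 h. Pretreated 1 h with 12.5–200 µM compound. Damage induced by SNP 2 mM for 2 h (NO), H2O2 1 mM for 1 h, or H2O2 1 mM/Fe(II) 30 µM for 1 h (·OH). Media replaced, cells incubated 14 h, survival measured by MTT.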
(In general: Tetrazolium assays rely on reduction of a dye to a coloured formazan, in cell work by metabolically active cells.)

Data set [8] relates to PC-12. Kind of data set: Radical scavenging activity in rat PC12 cells assessed as inhibition of hydroxyl radical-induced cell damage by MTT assay. It is filed as functional, cell-based. An outline of the steps:
as §2

Data set [9] relates to PC-12. In words: Radical scavenging activity in rat PC12 cells assessed as inhibition of hydrogen peroxide radical-induced cell damage by MTT assay. Type of data set: functional, cell-based. In short, it runs like this:
as §2

Data set [10] has as its system Blood. In words: Inhibition of 10 uM platelet activating factor-induced platelet aggregation in rabbit blood. It is filed as functional, Oryctolagus cuniculus. An outline of the steps: (§3)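 Platelet-rich plasma made by centrifuging normal rabbit blood anticoagulated with sodium citrate (3.8% final). Platelets adjusted to 2×10^5/µl with autologous plasma. Aggregation induced by PAF or ADP (final 10^-5–10^-7 M) and read by turbidimetry in an aggregometer. Maximal aggregation rate (Am%) taken as peak height of the curve.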

The test system of data set [11] is Blood. Kind of data set: Inhibition of 0.1 uM adenosine diphosphate-induced platelet aggregation in rabbit blood. Type of data set: functional, Oryctolagus cuniculus. In short, it runs like this: as §3
Data set [12] relates to Blood. In words: Inhibition of 1 uM adenosine diphosphate-induced platelet aggregation in rabbit blood. Type of data set: functional, Oryctolagus cuniculus. An outline of the steps: as §3
For data set [13], the system named is Rattus norvegicus. In words: Antithrombotic activity in Wistar rat assessed as wet thrombus weight at 5 umol/kg. It is filed as functional. An outline of the steps:
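Male Wistar rats (250–300 g) anesthetized with pentobarbital sodium (80.0 mg/kg, ip). The right carotid artery and left jugular vein were cannulated via a polyethylene tube containing a thread, filled with NS or compound dissolved in NS (vehicle NS). Blood shunted 15 min. The thread was weighed wet, then after 2 weeks in a desiccator weighed dry. n = 10, ANOVA.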

For data set [14], the system named is Blood. Kind of data set: Inhibition of 1 uM platelet activating factor-induced platelet aggregation in rabbit blood. It is filed as functional, Oryctolagus cuniculus. An outline of the steps: as §3
In data set [15] the test system is Rattus norvegicus. In words: Antithrombotic activity in Wistar rat assessed as dry thrombus weight at 5 umol/kg.
The subject of data set [16] is Blood. In words: Inhibition of 0.1 uM platelet activating factor-induced platelet aggregation in rabbit blood. It is filed as functional, Oryctolagus cuniculus. An outline of the steps:
as §3

Data set [17] relates to Blood. In words: Inhibition of 10 uM adenosine diphosphate-induced platelet aggregation in rabbit blood. It is filed as functional, Oryctolagus cuniculus. An outline of the steps:
as §3

On to `CC1(C)N(O)C(C(=O)O)=[N+]([O-])C1(C)C`, for which the Time in [1] is 2.5 h; in data set [2], 18 h; in [5] it was 2 h. Further, the results for the inhibition in the data set on Aorta [3], in the data set with Aorta [4] and with Aorta [6] were 1.7%, 25% and 34.3%, respectively.
As for `CC(C)(C)OC(=O)N[C@@H](CCC(=O)NCCOc1ccc(C2=[N+]([O-])C(C)(C)C(C)(C)N2O)cc1)C(=O)O`, the inhibition in the data set on Aorta [3] amounted to 26%; in the data set with Aorta [4] it was 72.4%; in the data set on Aorta [6], 96.9%. The results for the EC50 with PC-12 [7], with PC-12 [8] and with PC-12 [9] were 42.7 µM, 59 µM and 49.9 µM, respectively.
Take `CC1(C)N(O)C(c2ccc(OCCNC(=O)CC[C@H](N)C(=O)N[C@@H](CS)C(=O)NCC(=O)O)cc2)=[N+]([O-])C1(C)C`: the EC50 with PC-12 [7] is 37.8 µM; with PC-12 [8] it was 54.9 µM; with PC-12 [9], 47 µM.
On to `CC1(C)N(O)C(c2ccc(OCCNC(=O)C[C@H](N)C(=O)O)cc2)=[N+]([O-])C1(C)C`, for which the inhibition with Aorta [3] turned out to be 26.7%; with Aorta [4], 72.8%; with Aorta [6], 97.5%. The values for the EC50 with PC-12 [7], with PC-12 [8] and in the data set on PC-12 [9] were 42.3 µM, 58.2 µM and 48.6 µM, respectively.
`CC(C)(C)OC(=O)N[C@@H](CCCNC(=N)NC(=O)COc1ccc(C2=[N+]([O-])C(C)(C)C(C)(C)N2O)cc1)C(=O)O`: the inhibition in the data set on Aorta [3] came out at 24.1%; with Aorta [4] it was 71.2%; in the data set on Aorta [6] it was 95%. The EC50 in the data set with PC-12 [7] was 93 µM; in the data set on PC-12 [8], 102 µM; with PC-12 [9], 32.4 µM.
With `CC1(C)N(O)C(CCl)=[N+]([O-])C1(C)C`, the Time in data set [1] was 2.5 h; in [2] it was 18 h; in data set [5], 2 h. Further, the inhibition is 1.6% with Aorta [3], 7.7% in the data set on Aorta [4] and 25% with Aorta [6].
For `CC1(C)N(O)C(c2ccc(OCCNC(=O)CC[C@H](N)C(=O)N[C@H](CS)C(=O)NCC(=O)O)cc2)=[N+]([O-])C1(C)C`, the inhibition in the data set with Aorta [3] is 25.9%; in the data set on Aorta [4], 72.2%; with Aorta [6], 97.3%.
With `CC(C)[C@H](NC(=O)[C@H](CC(=O)O)NC(=O)CNC(=O)[C@@H](N)CCCNC(=N)N)C(=O)O` (H-RGDV-OH), the “inhibition (INH)” value in the data set on Blood [10] turned out to be 52.07%; in the data set with Blood [11], 12.65%; in the data set on Blood [12] it was 33.41%; in the data set with Blood [14], 34.84%; in the data set on Blood [16], 20.01%; with Blood [17], 49.78%. The figures for the inhibition in the data set with Aorta [3], in the data set with Aorta [4] and in the data set on Aorta [6] were 5.3%, 7.6% and 10.5%, respectively. Further, the Activity in the data set with Rattus norvegicus [13] worked out at 28.6 mg. The dry thrombus weight with Rattus norvegicus [15] is 4.43 mg.
As to `CC1(C)N(O)C(c2ccc([N+](=O)[O-])cc2)=[N+]([O-])C1(C)C`, the Time in data set [1], in data set [2] and in data set [5] was over 200 h in each case. The inhibition with Aorta [4] stood at 71.3%; with Aorta [6], 98%.
Turning to `CC1(C)N(O)C(c2ccco2)=[N+]([O-])C1(C)C`, the Time in [1] is 18 h; in data set [2] it was 30 h; in [5], 15 h. Besides, the inhibition was 1.6% in the data set with Aorta [3], 20.2% with Aorta [4] and 44.4% in the data set on Aorta [6].
As for `CC1(C)N(O)C=[N+]([O-])C1(C)C`, the Time was 2.5 h in data set [1], 18 h in [2] and 2 h in [5]. Besides, the inhibition in the data set with Aorta [3] was determined as 1.7%; in the data set on Aorta [4], 8.6%; in the data set on Aorta [6] it was 31.2%.
On to `COC(=O)[C@@H](N)CC(=O)NCCOc1ccc(C2=[N+]([O-])C(C)(C)C(C)(C)N2O)cc1`, for which the inhibition turned out to be 29.2% in the data set with Aorta [3], 76% with Aorta [4] and 99.1% in the data set with Aorta [6]. In addition, the EC50 with PC-12 [7] turned out to be 39 µM; in the data set on PC-12 [8], 55.6 µM; in the data set on PC-12 [9], 47.8 µM.
With `CC1(C)N(O)C(c2ccc(OCCNC(=O)CC[C@H](N)C(=O)O)cc2)=[N+]([O-])C1(C)C`, the inhibition in the data set with Aorta [3] amounted to 26.2%; in the data set on Aorta [4], 72.4%; in the data set on Aorta [6], 97.1%. The EC50 amounted to 41.8 µM in the data set on PC-12 [7], 58.1 µM in the data set on PC-12 [8] and 49.6 µM in the data set on PC-12 [9].
For `N[C@@H](CCC(=O)O)C(=O)N[C@@H](CS)C(=O)NCC(=O)O` (H-Glu-Cys-Gly-OH), the figures for the inhibition with Aorta [3], with Aorta [4] and in the data set on Aorta [6] were 3.2%, 5.2% and 9.2%, respectively.
With `CC1(C)N(O)C(c2ccc(OCC(=O)NCCCC[C@H](N)C(=O)O)cc2)=[N+]([O-])C1(C)C`, the inhibition in the data set on Aorta [3] is 25.4%; in the data set on Aorta [4] it was 72.3%; with Aorta [6], 98.6%. Also, the half-maximal effective concentration (EC50) in the data set with PC-12 [7] was 90.6 µM; in the data set with PC-12 [8] it was 98.8 µM; with PC-12 [9], 29.9 µM.
As to `CC1(C)N(O)C(c2ccc(OCC(=O)N[C@@H](CCCCN)C(=O)O)cc2)=[N+]([O-])C1(C)C`, the results for the inhibition in the data set with Aorta [3], in the data set with Aorta [4] and with Aorta [6] were 28.7%, 74% and 98.9%, respectively. In addition, the EC50 in the data set on PC-12 [7] was found to be 90.6 µM; in the data set on PC-12 [8], 99.1 µM; in the data set on PC-12 [9], 30.1 µM.
For the molecule `CC1(C)N(O)C(c2ccc(OCC(=O)N[C@@H](CCCNC(=N)N)C(=O)O)cc2)=[N+]([O-])C1(C)C`, the inhibition was 7.8% in the data set on Aorta [3], 10.7% in the data set on Aorta [4] and 15.9% with Aorta [6]. Besides, the EC50 is 92.9 µM in the data set on PC-12 [7], 101 µM with PC-12 [8] and 32.1 µM in the data set with PC-12 [9].
On to `CC1(C)N(O)C(c2ccccc2)=[N+]([O-])C1(C)C`, for which the Time in data set [1], in data set [2] and in data set [5] was over 200 h each time. Moreover, the inhibition with Aorta [3] was found to be 9.8%; with Aorta [4], 62.7%; with Aorta [6], 81.9%.
On to `CC1(C)N(O)C(c2cccnc2)=[N+]([O-])C1(C)C`, for which the Time was 18 h in [1], 30 h in data set [2] and 15 h in data set [5]. Besides, the inhibition in the data set with Aorta [3] turned out to be 1.7%; in the data set on Aorta [4] it was 16.6%; in the data set on Aorta [6], 48.6%.
With `CC(C)(C)OC(=O)N[C@@H](CCCCNC(=O)COc1ccc(C2=[N+]([O-])C(C)(C)C(C)(C)N2O)cc1)C(=O)O`, the inhibition worked out at 28% with Aorta [3], 72.7% in the data set with Aorta [4] and 97.9% with Aorta [6]. Also, the EC50 in the data set with PC-12 [7] is 89.9 µM; in the data set on PC-12 [8], 97.7 µM; with PC-12 [9], 29.3 µM.
As to `N=C(N)NCCC[C@H](N)C(=O)NCC(=O)N[C@@H](CC(=O)O)C(=O)N[C@@H](CO)C(=O)O`, the “inhibition (INH)” value was found to be 53.69% with Blood [10]; 16.6% in the data set on Blood [11]; 39.62% with Blood [12]; 36.47% with Blood [14]; 22.03% in the data set with Blood [16]; 51.5% in the data set with Blood [17]. For the same molecule, the inhibition in the data set on Aorta [3] was determined as 2.9%; in the data set with Aorta [4], 4.3%; with Aorta [6], 8.9%. The Activity with Rattus norvegicus [13] is 27.9 mg. For the same molecule, in the data set on Rattus norvegicus [15], the dry thrombus weight is given as 4.22 mg.

A word on the inhibition: it is the drop in the measured response relative to a control, in per cent. As usually defined, the EC50 is the concentration that produces a half-maximal response.
